Results from ChEMBL document CHEMBL2021869, “Pharmacological evaluation of a novel cyclic phosphatidic acid derivative 3-S-cyclic phosphatidic acid (3-S-cPA)” (Bioorg Med Chem, 2012).
Active and inactive are the calls of the source. The rule behind the calls is not given here.

Experiments:
Autotaxin (Homo sapiens) = Autotaxin (Homo sapiens) (UniProt Q13822); assay: Inhibition of ATX-mediated human MDA-MB-231 cell migration at 10 uM after 8 hrs by Cyto Fluor spectrophotometry relative to lysophosphatidyl choline
In short: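 Calcein-AM-stained MDA-MB-231 cells (4 × 10^5 cells/mL in DMEM with 0.1% fatty-acid-free BSA) placed in upper wells over 8-µm pore membranes; lower wells held 200 µM LPC plus 10 µM compound. Incubated 8 h at 37 °C; non-migrated cells wiped off, migrated-cell fluorescence read at 485/530 nm. Percent of LPC-only control; triplicate wells, ≥3 independent experiments.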

Autotaxin (Bos taurus) [1] = target: Autotaxin (Bos taurus) (UniProt A1A4K5); assay: Inhibition of ATX in fetal bovine serum using FS-3 as substrate at 0.1 to 10 uM after 2 hrs by fluorescence assay
In short: (§1)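 ATX source: fetal bovine serum, mixed with compound in 0.1% BSA and 1 µM FS-3 in Tris-HCl pH 8.0 buffer (1 mM CaCl2, 1 mM MgCl2, 5 mM KCl, 140 mM NaCl). Fluorescence (485/530 nm) read before and after 2 h at 37 °C; pre-incubation value subtracted, normalized to vehicle as percent inhibition; triplicate wells, mean ± S.E.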

Rattus norvegicus [2] = assay: Antinociceptive activity in Wistar rat assessed as somato-somatic C-reflex at 0.2 mg/kg, iv by electromyogram analysis relative to control; assay type: functional
In short: (§2)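 Anesthetised adult male Wistar rats (310–370 g; pentobarbital 50 mg/kg ip); jugular vein catheter for iv dosing at 0.2 mg/kg, blood pressure and heart rate monitored, end-tidal CO2 kept near 3.0%. Reflex EMG evoked by single shocks, averaged over ~50 trials at 3-s intervals; response area expressed as percent of control size 0–15 min before injection; mean ± S.E.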

Rattus norvegicus [3] = organism: Rattus norvegicus; assay: Ratio of natural cPA effective dose to compound effective dose for antinociceptive activity in Wistar rat assessed as reduction in somato-somatic C-reflex; assay type: functional
Rattus norvegicus [4] = assay: (§3) Neuroprotective effect against transient cerebral ischemia-induced delayed neuronal death in Wistar rat hippocampal CA1 region assessed as decrease in GFAP accumulation at 180 ug/kg/5 days dosed through mini-osmotic pump measured after 5 days of occlusion for 8 mins by immunohistochemical staining relative to control; assay type: functional, organism-based
In short: (§4)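 Male Wistar rats under halothane; compound (180 µg·kg−1·5 days−1) or 0.2% fatty-acid-free BSA vehicle given by subcutaneous pump implanted 35–60 min before ischemia. Vertebral arteries ligated, both carotids occluded 8 min at ~37.5 °C. On day 5, formalin perfusion and paraffin sections (6 µm) of hippocampal CA1 stained with HE or anti-GFAP.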

Rattus norvegicus [5] = assay: Antinociceptive activity in Wistar rat assessed as reduction in somato-somatic C-reflex at 0.2 mg/kg, iv by electromyogram analysis relative to control; assay type: functional, organism-based; parameters: dose 0.2 mg/kg; in short: as §2
Rattus norvegicus [6] = assay: as §3, with “reduction” for “decrease”, “pyknosis and shrinkage of cells” for “GFAP accumulation”, “hematoxylin/eosin based” for “immunohistochemical”; assay type: functional, organism-based; in short: as §4
[7] = Lipophilicity, Log P of the compound; assay type: physicochemical; conditions: octanol/water
Rattus norvegicus [8] = assay: Antinociceptive activity in Wistar rat assessed as reduction in A-reflex at 0.2 mg/kg, iv by electromyogram analysis relative to control; assay type: functional, organism-based; parameters: dose 0.2 mg/kg; in short: as §2
Autotaxin (Bos taurus) [9] = target: Autotaxin (Bos taurus) (UniProt A1A4K5); assay: Inhibition of ATX in fetal bovine serum using FS-3 as substrate at 10 uM after 2 hrs by fluorescence assay; in short: as §1

In the case of `CCCCCCCC/C=C\CCCCCCCC(=O)OCC1CSP(=O)(O)O1` (racemic), the inhibition (Autotaxin (Homo sapiens)) is reported as over 40%.
Work on `CCCCCCCCCCCCCCCCCC(=O)OCC1CSP(=O)(O)O1` (racemic) yielded an inhibition (Autotaxin (Homo sapiens)) of over 40%.
In the case of `CCCCCC/C=C\CCCCCCCC(=O)OCC1COP(=O)([O-])C1.[Na+]` (racemic), the inhibition (Autotaxin (Bos taurus) [1]) is reported as “Active”, the Activity (Rattus norvegicus [2]) is reported as 83% and the “fold change (FC)” value (Rattus norvegicus [3]) is reported as 10.
In the case of `CCCCCC/C=C\CCCCCCCC(=O)OCC1CSP(=O)(O)O1.CCN(CC)CC` (racemic), the Activity (Rattus norvegicus [4]) is reported as “Active”, the Activity (Rattus norvegicus [5]) is reported as “Active” and the Activity (Rattus norvegicus [6]) is reported as “Active”. The logP [7] was 5.96, the Activity (Rattus norvegicus [2]) was 87% and the inhibition (Autotaxin (Homo sapiens)) was over 40%. The Activity (Rattus norvegicus [8]) was “inactive”.
`CCCCCCCCCCCCCCCC(=O)OCC1CSP(=O)(O)O1` (racemic) gave an inhibition (Autotaxin (Homo sapiens)) of over 40%.
For `CCCCCC/C=C\CCCCCCCC(=O)OC[C@H]1CSP(=O)(O)O1`, the inhibition (Autotaxin (Bos taurus) [1]) was “Active”.
`CCCCCC/C=C\CCCCCCCC(=O)OC[C@@H]1CSP(=O)(O)O1` showed an inhibition (Autotaxin (Bos taurus) [9]) of 40%.
